{
  "source": "ChEMBL document CHEMBL4689842",
  "about": "“EUbOPEN Chemogenomics Library wave 1” (2021)",
  "tested_on": "Fibroblast",
  "assay": "Multiplex assay against human fibroblast",
  "type": "toxicity, cell-based",
  "how_it_was_run": "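Phenotypes for tubulin, mitochondrial mass and membrane permeability are expressed as per cents of healthy-nucleus cells. Cells were stained live at seeding with Hoechst33342, BioTracker Green Microtubule Cytoskeleton Dye, MitoTracker Red and Annexin V Alexa Fluor 680, then imaged after compound addition on a CQ1 microscope at 37°C and 5% CO2. Machine-learning gating in CellPathfinder separated Hoechst high-intensity objects from normal cells, divided normal cells by nuclear state (healthy, pyknosed, fragmented) and divided pyknosed cells into mitotic or apoptotic.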",
  "key": {"[1]": {"details": "12 h, 1 µM, compound concentration 1 uM, replicate 1"}, "[2]": {"details": "12 h, 1 µM, compound concentration 1 uM, replicate 2"}, "[3]": {"details": "12 h, 10 µM, compound concentration 10 uM, replicate 1"}, "[4]": {"details": "12 h, 10 µM, compound concentration 10 uM, replicate 2"}, "[5]": {"details": "24 h, 1 µM, compound concentration 1 uM, replicate 1"}, "[6]": {"details": "24 h, 1 µM, compound concentration 1 uM, replicate 2"}, "[7]": {"details": "24 h, 10 µM, compound concentration 10 uM, replicate 1"}, "[8]": {"details": "24 h, 10 µM, compound concentration 10 uM, replicate 2"}},
  "data": [
    {"smiles": "CCCS(=O)(=O)Nc1ccc(F)c(C(=O)c2c[nH]c3ncc(Cl)cc23)c1F", "note": "[PLX-4720]", "values": [
      {"measurement": "Population Apoptotic (%)", "setting": "[1]", "value": 55, "unit": "%"},
      {"measurement": "Population Fragmented Nuclei (%)", "setting": "[1]", "value": 20, "unit": "%"},
      {"measurement": "Population Healthy Nuclei (%)", "setting": "[1]", "value": 62, "unit": "%"},
      {"measurement": "Population Hoechst High Intensity Objects (%)", "setting": "[1]", "value": 10, "unit": "%"},
      {"measurement": "Population Membrane Permeable-Phenotype (%)", "setting": "[1]", "value": 5, "unit": "%"},
      {"measurement": "Population Mitochondria Different-Phenotype (%)", "setting": "[1]", "value": 6, "unit": "%"},
      {"measurement": "Population Mitotic Cells (%)", "setting": "[1]", "value": 44, "unit": "%"},
      {"measurement": "Population Normal (%)", "setting": "[1]", "value": 89, "unit": "%"},
      {"measurement": "Population Pyknosed Nuclei (%)", "setting": "[1]", "value": 17, "unit": "%"},
      {"measurement": "Population Tubulin-Different-Phenotype (%)", "setting": "[1]", "value": 14, "unit": "%"},
      {"measurement": "Total Cell Count", "setting": "[1]", "value": 234},
      {"measurement": "Population Apoptotic (%)", "setting": "[2]", "value": 28, "unit": "%"},
      {"measurement": "Population Fragmented Nuclei (%)", "setting": "[2]", "value": 56, "unit": "%"},
      {"measurement": "Population Healthy Nuclei (%)", "setting": "[2]", "value": 31, "unit": "%"},
      {"measurement": "Population Hoechst High Intensity Objects (%)", "setting": "[2]", "value": 29, "unit": "%"},
      {"measurement": "Population Membrane Permeable-Phenotype (%)", "setting": "[2]", "value": 22, "unit": "%"},
      {"measurement": "Population Mitochondria Different-Phenotype (%)", "setting": "[2]", "value": 11, "unit": "%"},
      {"measurement": "Population Mitotic Cells (%)", "setting": "[2]", "value": 71, "unit": "%"},
      {"measurement": "Population Normal (%)", "setting": "[2]", "value": 70, "unit": "%"},
      {"measurement": "Population Pyknosed Nuclei (%)", "setting": "[2]", "value": 12, "unit": "%"},
      {"measurement": "Population Tubulin-Different-Phenotype (%)", "setting": "[2]", "value": 27, "unit": "%"},
      {"measurement": "Total Cell Count", "setting": "[2]", "value": 81},
      {"measurement": "Population Apoptotic (%)", "setting": "[3]", "value": 65, "unit": "%"},
      {"measurement": "Population Fragmented Nuclei (%)", "setting": "[3]", "value": 23, "unit": "%"},
      {"measurement": "Population Healthy Nuclei (%)", "setting": "[3]", "value": 63, "unit": "%"},
      {"measurement": "Population Hoechst High Intensity Objects (%)", "setting": "[3]", "value": 13, "unit": "%"},
      {"measurement": "Population Membrane Permeable-Phenotype (%)", "setting": "[3]", "value": 3, "unit": "%"},
      {"measurement": "Population Mitotic Cells (%)", "setting": "[3]", "value": 34, "unit": "%"},
      {"measurement": "Population Normal (%)", "setting": "[3]", "value": 86, "unit": "%"},
      {"measurement": "Population Pyknosed Nuclei (%)", "setting": "[3]", "value": 13, "unit": "%"},
      {"measurement": "Population Tubulin-Different-Phenotype (%)", "setting": "[3]", "value": 5, "unit": "%"},
      {"measurement": "Total Cell Count", "setting": "[3]", "value": 254},
      {"measurement": "Population Apoptotic (%)", "setting": "[4]", "value": 60, "unit": "%"},
      {"measurement": "Population Fragmented Nuclei (%)", "setting": "[4]", "value": 65, "unit": "%"},
      {"measurement": "Population Healthy Nuclei (%)", "setting": "[4]", "value": 26, "unit": "%"},
      {"measurement": "Population Hoechst High Intensity Objects (%)", "setting": "[4]", "value": 36, "unit": "%"},
      {"measurement": "Population Membrane Permeable-Phenotype (%)", "setting": "[4]", "value": 6, "unit": "%"},
      {"measurement": "Population Mitochondria Different-Phenotype (%)", "setting": "[4]", "value": 6, "unit": "%"},
      {"measurement": "Population Mitotic Cells (%)", "setting": "[4]", "value": 40, "unit": "%"},
      {"measurement": "Population Normal (%)", "setting": "[4]", "value": 63, "unit": "%"},
      {"measurement": "Population Pyknosed Nuclei (%)", "setting": "[4]", "value": 8, "unit": "%"},
      {"measurement": "Population Tubulin-Different-Phenotype (%)", "setting": "[4]", "value": 0, "unit": "%"},
      {"measurement": "Total Cell Count", "setting": "[4]", "value": 95},
      {"measurement": "Population Apoptotic (%)", "setting": "[5]", "value": 53, "unit": "%"},
      {"measurement": "Population Fragmented Nuclei (%)", "setting": "[5]", "value": 25, "unit": "%"},
      {"measurement": "Population Healthy Nuclei (%)", "setting": "[5]", "value": 61, "unit": "%"},
      {"measurement": "Population Hoechst High Intensity Objects (%)", "setting": "[5]", "value": 11, "unit": "%"},
      {"measurement": "Population Membrane Permeable-Phenotype (%)", "setting": "[5]", "value": 7, "unit": "%"},
      {"measurement": "Population Mitochondria Different-Phenotype (%)", "setting": "[5]", "value": 10, "unit": "%"},
      {"measurement": "Population Mitotic Cells (%)", "setting": "[5]", "value": 46, "unit": "%"},
      {"measurement": "Population Normal (%)", "setting": "[5]", "value": 88, "unit": "%"},
      {"measurement": "Population Pyknosed Nuclei (%)", "setting": "[5]", "value": 12, "unit": "%"},
      {"measurement": "Population Tubulin-Different-Phenotype (%)", "setting": "[5]", "value": 22, "unit": "%"},
      {"measurement": "Total Cell Count", "setting": "[5]", "value": 249},
      {"measurement": "Population Apoptotic (%)", "setting": "[6]", "value": 25, "unit": "%"},
      {"measurement": "Population Fragmented Nuclei (%)", "setting": "[6]", "value": 47, "unit": "%"},
      {"measurement": "Population Healthy Nuclei (%)", "setting": "[6]", "value": 34, "unit": "%"},
      {"measurement": "Population Hoechst High Intensity Objects (%)", "setting": "[6]", "value": 40, "unit": "%"},
      {"measurement": "Population Membrane Permeable-Phenotype (%)", "setting": "[6]", "value": 13, "unit": "%"},
      {"measurement": "Population Mitochondria Different-Phenotype (%)", "setting": "[6]", "value": 6, "unit": "%"},
      {"measurement": "Population Mitotic Cells (%)", "setting": "[6]", "value": 75, "unit": "%"},
      {"measurement": "Population Normal (%)", "setting": "[6]", "value": 59, "unit": "%"},
      {"measurement": "Population Pyknosed Nuclei (%)", "setting": "[6]", "value": 18, "unit": "%"},
      {"measurement": "Population Tubulin-Different-Phenotype (%)", "setting": "[6]", "value": 13, "unit": "%"},
      {"measurement": "Total Cell Count", "setting": "[6]", "value": 74},
      {"measurement": "Population Apoptotic (%)", "setting": "[7]", "value": 70, "unit": "%"},
      {"measurement": "Population Fragmented Nuclei (%)", "setting": "[7]", "value": 23, "unit": "%"},
      {"measurement": "Population Healthy Nuclei (%)", "setting": "[7]", "value": 63, "unit": "%"},
      {"measurement": "Population Hoechst High Intensity Objects (%)", "setting": "[7]", "value": 18, "unit": "%"},
      {"measurement": "Population Membrane Permeable-Phenotype (%)", "setting": "[7]", "value": 3, "unit": "%"},
      {"measurement": "Population Mitochondria Different-Phenotype (%)", "setting": "[7]", "value": 4, "unit": "%"},
      {"measurement": "Population Mitotic Cells (%)", "setting": "[7]", "value": 29, "unit": "%"},
      {"measurement": "Population Normal (%)", "setting": "[7]", "value": 81, "unit": "%"},
      {"measurement": "Population Pyknosed Nuclei (%)", "setting": "[7]", "value": 12, "unit": "%"},
      {"measurement": "Population Tubulin-Different-Phenotype (%)", "setting": "[7]", "value": 1, "unit": "%"},
      {"measurement": "Total Cell Count", "setting": "[7]", "value": 271},
      {"measurement": "Population Apoptotic (%)", "setting": "[8]", "value": 50, "unit": "%"},
      {"measurement": "Population Fragmented Nuclei (%)", "setting": "[8]", "value": 64, "unit": "%"},
      {"measurement": "Population Healthy Nuclei (%)", "setting": "[8]", "value": 29, "unit": "%"},
      {"measurement": "Population Hoechst High Intensity Objects (%)", "setting": "[8]", "value": 31, "unit": "%"},
      {"measurement": "Population Membrane Permeable-Phenotype (%)", "setting": "[8]", "value": 10, "unit": "%"},
      {"measurement": "Population Mitochondria Different-Phenotype (%)", "setting": "[8]", "value": 10, "unit": "%"},
      {"measurement": "Population Mitotic Cells (%)", "setting": "[8]", "value": 50, "unit": "%"},
      {"measurement": "Population Normal (%)", "setting": "[8]", "value": 68, "unit": "%"},
      {"measurement": "Population Pyknosed Nuclei (%)", "setting": "[8]", "value": 5, "unit": "%"},
      {"measurement": "Population Tubulin-Different-Phenotype (%)", "setting": "[8]", "value": 10, "unit": "%"},
      {"measurement": "Total Cell Count", "setting": "[8]", "value": 98}
    ]}
  ]
}
